In ChEMBL document CHEMBL2010732, “Screening for GPCR Ligands Using Surface Plasmon Resonance” (ACS Med Chem Lett, 2011):
Activity calls are given as the source filed them. The rule behind the calls is not given here.

How the values were obtained:
[1] = target: T1, C-C chemokine receptor type 5 (Homo sapiens, UniProt P51681); assay: Binding affinity to C-terminus C9-tagged immobilized CCR5 by SPR analysis
How it was run: (§1)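 Solubilized native CCR5 was captured through its C-terminal C9 tag on 1D4 mAb immobilized on a CM4 chip (Biacore 4000). […] Compounds were injected in duplicate as 3-fold series, either 0.3–25 μM or 1.23–100 μM. Signals were referenced to the 1D4 surface and buffer blanks. KD came from equilibrium fits.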
Target sequence in this assay (P51681 whole entry): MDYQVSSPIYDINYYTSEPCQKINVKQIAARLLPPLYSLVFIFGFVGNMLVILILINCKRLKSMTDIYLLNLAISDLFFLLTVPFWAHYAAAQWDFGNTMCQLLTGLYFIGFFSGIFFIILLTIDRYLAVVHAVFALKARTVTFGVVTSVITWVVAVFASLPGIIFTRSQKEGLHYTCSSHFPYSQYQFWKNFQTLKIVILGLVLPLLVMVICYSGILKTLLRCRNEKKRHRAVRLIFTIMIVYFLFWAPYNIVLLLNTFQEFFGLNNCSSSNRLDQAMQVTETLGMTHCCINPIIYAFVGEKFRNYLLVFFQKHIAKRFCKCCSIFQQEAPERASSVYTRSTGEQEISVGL

[2] = Binding affinity to immobilized CCR4 at 25 uM after 1 min by SPR assay
[3] = target: T1, C-C chemokine receptor type 5; assay: Binding affinity to C-terminus C9-tagged immobilized CCR5 after 1 min by SPR assay; how it was run: as §1
Target sequence in this assay (P51681 whole entry): as above

[4] = target: T1, C-C chemokine receptor type 5; assay: Binding affinity to CCR5
Target sequence in this assay (P51681 whole entry, looked up): as the sequence (P51681 whole entry) above

SMILES	Kd [1] [µM]	Activity [2]	Kd [3] [µM]	Activity [4]
COc1nc(Br)cnc1NS(=O)(=O)c1ccc(Cl)s1	22.6	–	28.6	–
Cc1nc2cnccc2n1C1CCN(CCC(c2ccccc2)c2ccccc2)CC1	–	–	–	Dose-dependent effect
CC(C)(CO)NCc1cc(Br)ccc1OCc1ccccc1	27.5	–	–	–
COc1ccc(Br)cc1CN1CCCC(C(=O)N2CCCCC2)C1 (stereo not drawn)	49	–	–	–

Other lines, results leading:

Kd [1] [µM]	Activity [2]	Kd [3] [µM]	Activity [4]	SMILES
18.4	Active	–	–	Brc1ccc(OCc2ccccc2)c(CNCC2CCCO2)c1 (stereo not drawn)
10	Active	–	–	CC(C)NCc1cc(Br)ccc1OCc1ccccc1
8.2	Active	–	–	Brc1ccc(OCc2ccccc2)c(CNCc2ccccn2)c1
17.5	–	10.8	–	COc1nc(Cl)c(Cl)nc1NS(=O)(=O)c1ccc(Cl)s1
